This passage reports Survival results from ChEMBL document CHEMBL4257575, “Discovery of Novel Flavonoid Dimers To Reverse Multidrug Resistance Protein 1 (MRP1, ABCC1) Mediated Drug Resistance in Cancers Using a High Throughput Platform with "Click Chemistry"” (J Med Chem, 2018).

SMILES strings stand for the structures.

This data set addresses Multidrug resistance-associated protein 1 (Homo sapiens, UniProt P33527). The data set is described as follows: Inhibition of MRP1 in human 2008/MRP1 cells assessed as potentiation of doxorubicin-induced cytotoxicity by measuring cell survival at 2 uM after 5 days by MTS assay relative to control. The following applies: 120 h. The format is cell-based. An outline of the steps: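 2008/MRP1 cells (retroviral human MRP1 transfectant; RPMI 1640, 10% FBS) at 4,000 per well, with 100 nM doxorubicin plus crude, unpurified click products in DMSO: 2 µM in the primary screen, 1 µM in the secondary. Incubated 5 days at 37 °C. MTS/PMS added for 2 h at 37 °C, absorbance read at 490 nm. % survival is relative to wells without DOX or product. Run in triplicate, at least three experiments.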

Sequence of Multidrug resistance-associated protein 1 (P33527 whole entry): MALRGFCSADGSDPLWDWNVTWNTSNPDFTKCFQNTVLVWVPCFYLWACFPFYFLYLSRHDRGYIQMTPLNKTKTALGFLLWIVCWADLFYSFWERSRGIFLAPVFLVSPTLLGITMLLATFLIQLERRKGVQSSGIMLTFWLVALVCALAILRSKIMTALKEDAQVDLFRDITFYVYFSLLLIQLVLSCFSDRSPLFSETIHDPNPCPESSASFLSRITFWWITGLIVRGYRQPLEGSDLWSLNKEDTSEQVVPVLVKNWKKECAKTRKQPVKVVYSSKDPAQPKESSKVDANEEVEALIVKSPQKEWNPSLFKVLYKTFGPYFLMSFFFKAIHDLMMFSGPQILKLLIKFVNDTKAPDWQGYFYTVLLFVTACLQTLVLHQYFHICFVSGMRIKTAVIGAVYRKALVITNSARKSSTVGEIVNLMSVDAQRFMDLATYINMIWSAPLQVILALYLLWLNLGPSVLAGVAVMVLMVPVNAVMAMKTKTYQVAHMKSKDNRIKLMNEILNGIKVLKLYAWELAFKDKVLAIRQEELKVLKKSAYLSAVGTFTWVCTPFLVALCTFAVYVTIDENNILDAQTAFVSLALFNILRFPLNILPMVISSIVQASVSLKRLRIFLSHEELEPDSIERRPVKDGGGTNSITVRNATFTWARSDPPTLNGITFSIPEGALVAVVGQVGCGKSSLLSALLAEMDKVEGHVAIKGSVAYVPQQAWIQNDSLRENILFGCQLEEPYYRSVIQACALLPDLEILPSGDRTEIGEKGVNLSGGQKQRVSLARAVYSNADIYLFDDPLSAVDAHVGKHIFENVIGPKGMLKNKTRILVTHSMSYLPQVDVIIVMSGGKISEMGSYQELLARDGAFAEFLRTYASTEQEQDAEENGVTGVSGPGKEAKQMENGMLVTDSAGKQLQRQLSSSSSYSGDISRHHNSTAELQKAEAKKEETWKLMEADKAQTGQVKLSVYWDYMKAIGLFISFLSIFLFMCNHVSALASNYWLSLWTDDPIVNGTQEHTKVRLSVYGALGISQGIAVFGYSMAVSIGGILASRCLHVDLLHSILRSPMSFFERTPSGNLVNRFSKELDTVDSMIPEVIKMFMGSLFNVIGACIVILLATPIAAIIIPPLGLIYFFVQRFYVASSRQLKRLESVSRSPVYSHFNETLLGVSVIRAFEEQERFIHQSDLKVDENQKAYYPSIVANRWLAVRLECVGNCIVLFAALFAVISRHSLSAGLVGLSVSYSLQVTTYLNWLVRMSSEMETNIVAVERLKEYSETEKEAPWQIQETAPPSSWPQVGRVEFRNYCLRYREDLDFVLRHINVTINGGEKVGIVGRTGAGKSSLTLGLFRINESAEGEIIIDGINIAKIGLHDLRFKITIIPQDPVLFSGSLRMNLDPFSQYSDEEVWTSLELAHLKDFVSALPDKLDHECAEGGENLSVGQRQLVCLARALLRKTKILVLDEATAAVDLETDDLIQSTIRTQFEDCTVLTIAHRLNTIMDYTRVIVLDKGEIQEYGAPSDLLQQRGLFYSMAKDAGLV

Turning to `COCOc1cc(OCc2ccccc2)c2c(=O)cc(-c3ccc(OCCCc4cn(CCOCCOc5ccc(-c6oc7ccccc7c(=O)c6OCc6cccc(OC)c6)cc5)nn4)cc3)oc2c1`, the Survival amounted to 79%.

Consider `C#CCCCCOc1ccc(/C=C/C(=O)c2cc(CC)ccc2O)cc1`, for which the Survival came out at 103%. The same measure for `CCc1ccc(O)c(C(=O)/C=C/c2ccc(OCCCCc3cn(CCOCCOCCOc4ccc(-c5cc(=O)c6cc(F)ccc6o5)cc4)nn3)cc2)c1`: 67%; for `O=c1c(OCc2ccccc2)c(-c2cccc(OCCOCCn3cc(CN(Cc4ccccc4)Cc4cn(CCOCCOc5cccc(-c6oc7ccccc7c(=O)c6OCc6ccccc6)c5)nn4)nn3)c2)oc2ccccc12`: 87%. As to `COCOc1cc(OCc2ccccc2)c2c(=O)cc(-c3ccc(OCCCc4cn(CCOCCOc5ccc(-c6oc7ccccc7c(=O)c6OCc6ccccc6)cc5)nn4)cc3)oc2c1`, the Survival stood at 88%. Under `O=c1cc(-c2ccccc2)oc2cc(OCCOCCOCCn3cc(CN(Cc4cn(CCOCCOCCOc5ccc6c(=O)cc(-c7ccccc7)oc6c5)nn4)Cc4cn(CCOCCOCCOc5ccc6c(=O)cc(-c7ccccc7)oc6c5)nn4)nn3)ccc12` stands 77%; under `O=c1cc(-c2ccccc2)oc2cc(OCCOCc3cn(CCOc4cccc5c(=O)cc(-c6ccccc6)oc45)nn3)ccc12`, 68%. For the molecule `O=c1cc(-c2ccc(OCCOCCOCCn3cc(-c4ccc(-c5cn(CCOCCOCCOc6ccc(-c7cc(=O)c8cc(F)ccc8o7)cc6)nn5)cc4)nn3)cc2)oc2ccc(F)cc12`, the Survival was determined as 83%. Under `O=c1cc(-c2ccc(OCCOCCn3cc(-c4cccc(-c5cn(CCOCCOc6ccc(-c7cc(=O)c8ccccc8o7)cc6)nn5)c4)nn3)cc2)oc2ccccc12` stands 79%; under `O=c1c(OCc2ccccc2)c(-c2cccc(OCCOCCn3cc(CN(Cc4cn(CCOCCOc5cccc(-c6oc7ccccc7c(=O)c6OCc6ccccc6)c5)nn4)Cc4cn(CCOCCOc5cccc(-c6oc7ccccc7c(=O)c6OCc6ccccc6)c5)nn4)nn3)c2)oc2ccccc12`, 91%. In the case of `C#CCCCCOc1ccc(-c2cc(=O)c3cc(C)ccc3o2)cc1`, the Survival amounted to 88%. Under `COc1cccc(COc2c(-c3ccc(OCCCCc4cn(CCOCCOc5ccc(-c6cc(=O)c7cc(F)ccc7o6)cc5)nn4)cc3)oc3ccccc3c2=O)c1` stands 65%; under `Cc1ccc2oc(-c3ccc(OCCOCCOCCn4cc(CCCOc5ccc(-c6cc(=O)c7ccccc7o6)cc5)nn4)cc3)cc(=O)c2c1`, 51%; under `C#CCNc1ccccc1`, 87%. Under `O=c1cc(-c2ccc(OCCOCCOCCn3cc(CCCOc4ccc5c(=O)cc(-c6ccccc6)oc5c4)nn3)cc2)oc2ccccc12` stands 54%; under `O=c1cc(-c2ccccc2)oc2c(OCCn3cc(CNc4ccccc4)nn3)cccc12`, 85%; under `COc1cccc(COc2c(-c3ccc(OCCCCc4cn(CCOCCOc5ccc6c(=O)cc(-c7ccccc7)oc6c5)nn4)cc3)oc3ccccc3c2=O)c1`, 56%. The same measure for `[N-]=[N+]=NCCOCCOc1ccc2c(=O)cc(-c3ccccc3)oc2c1`: 91%. With `C#CCCCCOc1ccc2c(=O)cc(-c3ccccc3)oc2c1`, the Survival was 99%. The same measure for `COc1cccc(COc2c(-c3ccc(OCCOCCn4cc(CCCOc5ccc(-c6cc(=O)c7cc(F)ccc7o6)cc5)nn4)cc3)oc3ccccc3c2=O)c1`: 86%. Consider `O=c1cc(-c2ccccc2)oc2cc(OCCCCc3cn(CCOCCOCCOc4ccc5c(=O)cc(-c6ccccc6)oc5c4)nn3)ccc12`, for which the Survival is on record as 61%. In the case of `COc1cccc(COc2c(-c3ccc(OCCCCc4cn(CCOCCOCCOc5ccc(-c6cc(=O)c7cc(F)ccc7o6)cc5)nn4)cc3)oc3ccccc3c2=O)c1`, the Survival is recorded as 60%. `C#CCCCCOc1ccc(-c2oc3ccccc3c(=O)c2OCc2cccc(OC)c2)cc1`: the Survival was determined as 71%.

As to `CCc1ccc(O)c(C(=O)/C=C/c2ccc(OCCCCc3cn(CCOCCOc4cccc(-c5oc6ccccc6c(=O)c5OCc5ccccc5)c4)nn3)cc2)c1`, the Survival is listed as 85%. `O=c1cc(-c2ccccc2)oc2cc(OCCOCCn3cc(-c4ccc(-c5cn(CCOCCOc6ccc7oc(-c8ccccc8)cc(=O)c7c6)nn5)cc4)nn3)ccc12`: the Survival is 79%. The same measure for `O=c1cc(-c2ccc(OCCCc3cn(CCOc4cccc5c(=O)cc(-c6ccccc6)oc45)nn3)cc2)oc2ccccc12`: 69%; for `CN(CCN(C)Cc1cn(CCOCCOc2ccc(-c3cc(=O)c4cc(F)ccc4o3)cc2)nn1)Cc1cn(CCOCCOc2ccc(-c3cc(=O)c4cc(F)ccc4o3)cc2)nn1`: 73%. Under `Cc1ccc(O)c(C(=O)/C=C/c2ccc(OCCCCc3cn(CCOCCOc4ccc(-c5oc6ccccc6c(=O)c5OCc5ccccc5)cc4)nn3)cc2)c1` stands 68%; under `COc1cccc(COc2c(-c3ccc(OCCCCc4cn(CCOCCOCCOc5ccc(-c6cc(=O)c7ccccc7o6)cc5)nn4)cc3)oc3ccccc3c2=O)c1`, 58%.

With `[N-]=[N+]=NCCOCCOCCOc1ccc(-c2cc(=O)c3cc(F)ccc3o2)cc1`, the Survival turned out to be 85%. Under `COc1cccc(COc2c(-c3ccc(OCCOCCn4cc(CCCCOc5ccc(-c6cc(=O)c7cc(C)ccc7o6)cc5)nn4)cc3)oc3ccccc3c2=O)c1` stands 78%; under `[N-]=[N+]=NCCOCCOCCOc1ccc2c(=O)cc(-c3ccccc3)oc2c1`, 90%; under `O=c1c(OCc2ccccc2)c(-c2ccc(OCCOCCOCCn3cc(CN(Cc4ccccc4)Cc4cn(CCOCCOCCOc5ccc(-c6oc7ccccc7c(=O)c6OCc6ccccc6)cc5)nn4)nn3)cc2)oc2ccccc12`, 87%.

For the molecule `CN(CCN(C)Cc1cn(CCOCCOCCOc2ccc(-c3oc4ccccc4c(=O)c3OCc3ccccc3)cc2)nn1)Cc1cn(CCOCCOCCOc2ccc(-c3oc4ccccc4c(=O)c3OCc3ccccc3)cc2)nn1`, the Survival worked out at 84%. For `Cc1ccc(C(=O)/C=C/c2ccc(OCCCCc3cn(CCOCCOc4ccc(-c5cc(=O)c6ccccc6o5)cc4)nn3)cc2)c(O)c1`, the Survival turned out to be 57%.

As to `Cc1ccc(C(=O)/C=C/c2ccc(OCCCCc3cn(CCOCCOc4ccc5c(=O)cc(-c6ccccc6)oc5c4)nn3)cc2)c(O)c1`, the Survival was 62%. The same measure for `C#CCN1CCN(CC#C)CC1`: 81%; for `COc1cccc(COc2c(-c3ccc(OCCCCc4cn(CCOCCOc5ccc(-c6oc7ccccc7c(=O)c6OCc6cccc(OC)c6)cc5)nn4)cc3)oc3ccccc3c2=O)c1`: 57%; for `O=c1cc(-c2ccc(OCCCc3cn(CCOCCOc4ccc(-c5oc6ccccc6c(=O)c5OCc5ccccc5)cc4)nn3)cc2)oc2ccc(F)cc12`: 97%. The same measure for `O=c1cc(-c2ccccc2)oc2cc(OCCOCCn3cc(CN(Cc4ccccc4)Cc4cn(CCOCCOc5ccc6oc(-c7ccccc7)cc(=O)c6c5)nn4)nn3)ccc12`: 76%; for `C#CCN(CCOc1ccc2c(=O)cc(-c3ccccc3)oc2c1)Cc1ccccc1`: 86%. The same measure for `C#CCCCCOc1ccc(/C=C/C(=O)c2ccc(F)cc2O)cc1`: 99%; for `Cc1ccc(C(=O)/C=C/c2ccc(OCCCCc3cn(CCOCCOCCOc4ccc(-c5cc(=O)c6ccccc6o5)cc4)nn3)cc2)c(O)c1`: 55%. Turning to `O=C(/C=C/c1ccc(OCCCCc2cn(CCOCCOc3ccc4c(=O)cc(-c5ccccc5)oc4c3)nn2)cc1)c1ccccc1O`, the Survival was found to be 58%.

Take `Cc1ccc(C(=O)/C=C/c2ccc(OCCCCc3cn(CCOc4cccc5c(=O)cc(-c6ccccc6)oc45)nn3)cc2)c(O)c1`: the Survival is given as 75%. The same measure for `O=c1c(OCc2ccccc2)c(-c2cccc(OCCOCCn3cc(CNc4ccccc4)nn3)c2)oc2ccccc12`: 92%.

As to `CN(CCN(C)Cc1cn(CCOCCOCCOc2ccc(-c3cc(=O)c4ccccc4o3)cc2)nn1)Cc1cn(CCOCCOCCOc2ccc(-c3cc(=O)c4ccccc4o3)cc2)nn1`, the Survival turned out to be 71%.

With `Cc1ccc2oc(-c3ccc(OCCCCc4cn(CCOCCOCCOc5ccc(-c6oc7ccccc7c(=O)c6OCc6ccccc6)cc5)nn4)cc3)cc(=O)c2c1`, the Survival worked out at 59%. Regarding `CN(CCN(C)Cc1cn(CCOCCOCCOc2ccc3c(=O)cc(-c4ccccc4)oc3c2)nn1)Cc1cn(CCOCCOCCOc2ccc3c(=O)cc(-c4ccccc4)oc3c2)nn1`, the Survival amounted to 88%. The same measure for `CN(CCN(C)Cc1cn(CCOCCOCCOc2ccc(-c3cc(=O)c4cc(F)ccc4o3)cc2)nn1)Cc1cn(CCOCCOCCOc2ccc(-c3cc(=O)c4cc(F)ccc4o3)cc2)nn1`: 79%; for `O=C(/C=C/c1ccc(OCCCCc2cn(CCOCCOc3ccc(-c4cc(=O)c5cc(F)ccc5o4)cc3)nn2)cc1)c1ccc(F)cc1O`: 70%; for `O=c1c(OCc2ccccc2)c(-c2ccc(OCCOCCn3cc(CN(Cc4cn(CCOCCOc5ccc(-c6oc7ccccc7c(=O)c6OCc6ccccc6)cc5)nn4)Cc4cn(CCOCCOc5ccc(-c6oc7ccccc7c(=O)c6OCc6ccccc6)cc5)nn4)nn3)cc2)oc2ccccc12`: 77%. For the molecule `COc1cccc(COc2c(-c3ccc(OCCOCCn4cc(-c5cccc(-c6cn(CCOCCOc7ccc(-c8oc9ccccc9c(=O)c8OCc8cccc(OC)c8)cc7)nn6)c5)nn4)cc3)oc3ccccc3c2=O)c1`, the Survival was determined as 82%. Turning to `O=c1c(OCc2ccccc2)c(-c2cccc(OCCOCCn3cc(-c4ccc(-c5cn(CCOCCOc6cccc(-c7oc8ccccc8c(=O)c7OCc7ccccc7)c6)nn5)cc4)nn3)c2)oc2ccccc12`, the Survival is 82%. Under `CCc1ccc(O)c(C(=O)/C=C/c2ccc(OCCCCc3cn(CCOCCOCCOc4ccc(-c5oc6ccccc6c(=O)c5OCc5ccccc5)cc4)nn3)cc2)c1` stands 77%.
